Assay results as given in the RNAGym collection of RNA variant scans (doi:10.1002/anie.201605470).

B1: Osa-1-4 twister ribozyme (parent)
chain: CCGCCUAACACUGCCAAUGCCGGUCCCAAGCCCGGAUAAAAGUGGAGGGGGCGG

Variants of: B1
Test: self-cleavage, relative activity (ratio to wild type); higher = more cleavage; co-transcriptional
Outline: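 In vitro transcription at 37 °C for 2 h allowed the twister ribozyme to cleave itself as it was made. Its 54-nucleotide Oryza sativa template had been synthesised with 97 % wild-type base and 1 % of each other base at the 48 positions downstream of the cleavage site. A template-switching oligonucleotide was used for reverse transcription, followed by PCR amplification and deep sequencing. Whether reads carried upstream sequence set the cleavage status, and relative activity is the fraction cleaved normalised to wild type.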

Variant	self-cleavage
CCGCCUAACACUGCCAUUGCCGGUCCCGAGCCCGGAUAAAAGUGGAGGGGGCGG [A17U A28G]	0.37
CCGCCUAACACUGCCAUUGCCGGUCCCUAGCCCGGAUAAAAGUGGAGGGGGCGG [A17U A28U]	0.97
CCGCCUAACACUGCCAUUGCCGGUCCCCAGCCCGGAUAAAAGUGGAGGGGGCGG [A17U A28C]	0.94
CCGCCUAACACUGCCAUUGCCGGUCCCAAGCCCGGAUUAAAGUGGAGGGGGCGG [A17U A38U]	1.02
CCGCCUAACACUGCCAUUGCCGGUCCCAAGCCCGGAUGAAAGUGGAGGGGGCGG [A17U A38G]	1.02
CCGCCUAACACUGCCAUUGCCGGUCCCAAGCCCGGAUCAAAGUGGAGGGGGCGG [A17U A38C]	0.98
CCGCCUAACACUGCCAUUACCGGUCCCAAGCCCGGAUAAAAGUGGAGGGGGCGG [A17U G19A]	0.83
CCGCCUAACACUGCCAUUCCCGGUCCCAAGCCCGGAUAAAAGUGGAGGGGGCGG [A17U G19C]	0.43
CCGCCUAACACUGCCAUUUCCGGUCCCAAGCCCGGAUAAAAGUGGAGGGGGCGG [A17U G19U]	0.38
CCGCCUAACACUGCCAUUGCCGGUCCCAAGCACGGAUAAAAGUGGAGGGGGCGG [A17U C32A]	0.13
CCGCCUAACACUGCCAUUGCCGGUCCCAAGCGCGGAUAAAAGUGGAGGGGGCGG [A17U C32G]	0.17
CCGCCUAACACUGCCAUUGCCGGUCCCAAGCUCGGAUAAAAGUGGAGGGGGCGG [A17U C32U]	0.25
CCGCCUAACACUGCCAUUGCCGGUCCCAAGACCGGAUAAAAGUGGAGGGGGCGG [A17U C31A]	0.05
CCGCCUAACACUGCCAUUGCCGGUCCCAAGUCCGGAUAAAAGUGGAGGGGGCGG [A17U C31U]	0.94
CCGCCUAACACUGCCAUUGCCGGUCCCAAGGCCGGAUAAAAGUGGAGGGGGCGG [A17U C31G]	0.12
CCGCCUAACACUACCAUUGCCGGUCCCAAGCCCGGAUAAAAGUGGAGGGGGCGG [A17U G13A]	0.14
CCGCCUAACACUUCCAUUGCCGGUCCCAAGCCCGGAUAAAAGUGGAGGGGGCGG [A17U G13U]	0.03
CCGCCUAACACUCCCAUUGCCGGUCCCAAGCCCGGAUAAAAGUGGAGGGGGCGG [A17U G13C]	0.03
CCGCCUUACACUGCCAUUGCCGGUCCCAAGCCCGGAUAAAAGUGGAGGGGGCGG [A17U A7U]	0.09
CCGCCUAACACUGCCAUUGCCGGUCCCAAGCCCAGAUAAAAGUGGAGGGGGCGG [A17U G34A]	0.82
CCGCCUAACACUGCCAUUGCCGGUCCCAAGCCCUGAUAAAAGUGGAGGGGGCGG [A17U G34U]	0.78
CCGCCUAACACUGCCAUUGCCGGUCCCAAGCCCCGAUAAAAGUGGAGGGGGCGG [A17U G34C]	0.5
CCGCCUAACACUGCCAUUGCCGGUACCAAGCCCGGAUAAAAGUGGAGGGGGCGG [A17U C25A]	0.14
CCGCCUAACACUGCCAUUGCCGGUUCCAAGCCCGGAUAAAAGUGGAGGGGGCGG [A17U C25U]	0.93
CCGCCUAACACUGCCAUUGCCGGUGCCAAGCCCGGAUAAAAGUGGAGGGGGCGG [A17U C25G]	0.1

Variant	self-cleavage
CCGCCUAACACUGCCAUUGCCGGUCCCAAGCCCGGAUAACAGUGGAGGGGGCGG [A17U A40C]	0.09
CCGCCUAACACUGCCAUUGCCGGUCCCAAGCCCGGAUAAUAGUGGAGGGGGCGG [A17U A40U]	0.63
CCGCCUAACACUGCCAUUGCCGGUCCCAAGCCCGGAUAAGAGUGGAGGGGGCGG [A17U A40G]	0.93
CCGCCUACCACUGCCAUUGCCGGUCCCAAGCCCGGAUAAAAGUGGAGGGGGCGG [A17U A8C]	0.11
CCGCCUAGCACUGCCAUUGCCGGUCCCAAGCCCGGAUAAAAGUGGAGGGGGCGG [A17U A8G]	0.62
CCGCCUAUCACUGCCAUUGCCGGUCCCAAGCCCGGAUAAAAGUGGAGGGGGCGG [A17U A8U]	0.42
CCGCCUAACACUGCCAUUGCGGGUCCCAAGCCCGGAUAAAAGUGGAGGGGGCGG [A17U C21G]	0.09
CCGCCUAACACUGCCAUUGCAGGUCCCAAGCCCGGAUAAAAGUGGAGGGGGCGG [A17U C21A]	0.83
CCGCCUAACACUGCCAUUGCUGGUCCCAAGCCCGGAUAAAAGUGGAGGGGGCGG [A17U C21U]	1.05
CCGCCUAACACUGCCAUUGCCGGUCCCAAGCCAGGAUAAAAGUGGAGGGGGCGG [A17U C33A]	0.19
CCGCCUAACACUGCCAUUGCCGGUCCCAAGCCUGGAUAAAAGUGGAGGGGGCGG [A17U C33U]	0.85
CCGCCUAACACUGCCAUUGCCGGUCCCAAGCCGGGAUAAAAGUGGAGGGGGCGG [A17U C33G]	0.06
CCGCCUAACACUGCCAUUGCCGGUCCUAAGCCCGGAUAAAAGUGGAGGGGGCGG [A17U C27U]	0.25
CCGCCUAACACUGCCAUUGCCGGUCCGAAGCCCGGAUAAAAGUGGAGGGGGCGG [A17U C27G]	0.13
CCGCCUAACACUGCCAUUGCCGGUCCAAAGCCCGGAUAAAAGUGGAGGGGGCGG [A17U C27A]	0.29
CCGCCUAACACUGCCAUUGCCGGUCCCAAGCCCGAAUAAAAGUGGAGGGGGCGG [A17U G35A]	0.9
CCGCCUAACACUGCCAUUGCCGGUCCCAAGCCCGUAUAAAAGUGGAGGGGGCGG [A17U G35U]	0.92
CCGCCUAACACUGCCAUUGCCGGUCCCAAGCCCGCAUAAAAGUGGAGGGGGCGG [A17U G35C]	0.86
CCGCCUAACAAUGCCAUUGCCGGUCCCAAGCCCGGAUAAAAGUGGAGGGGGCGG [A17U C11A]	0.7
CCGCCUAACAGUGCCAUUGCCGGUCCCAAGCCCGGAUAAAAGUGGAGGGGGCGG [A17U C11G]	0.48
CCGCCUAACAUUGCCAUUGCCGGUCCCAAGCCCGGAUAAAAGUGGAGGGGGCGG [A17U C11U]	0.86
CCGCCUAACACUGCCAUUGCCGGUCCCAAGCCCGGAUAAAAGUGGAGGGGGGGG [A17U C52G]	0.98
CCGCCUAACACUGCCAUUGCCGGUCCCAAGCCCGGAUAAAAGUGGAGGGGGUGG [A17U C52U]	1.01
CCGCCUAACACUGCCAUUGCCGGUCCCAAGCCCGGAUAAAAGUGGAGGGGGAGG [A17U C52A]	1.02
